Assay [1] has as its target T1, 5-hydroxytryptamine receptor 6 (Homo sapiens, UniProt P50406). Nature of the assay: Displacement of [3H]LSD from human 5HT6 receptor expressed in HEK293 cells by liquid scintillation counting. It counts as cell-based. In a few lines:
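Bound ligand was collected on polyethylenimine-pretreated glass fiber filters, washed with 50 mM Tris-Cl pH 7.4, and counted by liquid scintillation. Nonspecific binding was defined with 100 µM serotonin. Triplicate points. IC50 came from linear regression, and Ki was derived by Cheng-Prusoff.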
On the technique in general: In a radioligand displacement assay an active substance lowers the binding of a labelled ligand.

For assay [2], the target named is T1, 5-hydroxytryptamine receptor 6. Briefly: Displacement of [3H]LSD from human 5HT6 receptor expressed in HEK293 cells at 100 uM by liquid scintillation counting. It counts as cell-based.
In assay [3] the target is T2, Alpha-2A adrenergic receptor (Homo sapiens, UniProt P08913).
T2 sequence (P08913 whole entry): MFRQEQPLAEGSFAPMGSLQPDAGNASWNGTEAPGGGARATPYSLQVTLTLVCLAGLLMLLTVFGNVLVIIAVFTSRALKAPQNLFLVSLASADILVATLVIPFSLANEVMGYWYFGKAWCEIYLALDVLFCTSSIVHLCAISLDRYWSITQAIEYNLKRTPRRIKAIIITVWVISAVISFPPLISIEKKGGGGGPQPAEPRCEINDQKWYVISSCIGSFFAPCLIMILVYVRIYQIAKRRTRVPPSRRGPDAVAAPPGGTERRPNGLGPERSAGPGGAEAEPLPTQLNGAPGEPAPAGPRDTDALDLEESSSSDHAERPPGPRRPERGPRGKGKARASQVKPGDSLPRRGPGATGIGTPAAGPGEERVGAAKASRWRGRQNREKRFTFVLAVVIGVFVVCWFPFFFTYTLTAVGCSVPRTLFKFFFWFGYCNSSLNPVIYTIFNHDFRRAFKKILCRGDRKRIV
Briefly: Inhibition of human adrenergic alpha2A receptor.

Assay [4] deals with T1, 5-hydroxytryptamine receptor 6. Nature of the assay: Agonist activity at human 5HT6 receptor expressed in HEK293F cells assessed as stimulation of cAMP level after 30 mins by HTRF assay […]. It is filed as functional, cell-based. The procedure, abridged: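 HEK293F cells stably expressing human 5-HT6 were held overnight in serum-free medium, then 20000 cells/well were placed in Ham's F12 with 1 mM IBMX and 20 µM pargyline. Compound or vehicle was added for 30 min at 37 °C. Results were given as Emax and EC50.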

For assay [5], the target named is T3, 5-hydroxytryptamine receptor 1A (Homo sapiens, UniProt P08908).
T3 sequence (P08908 whole entry): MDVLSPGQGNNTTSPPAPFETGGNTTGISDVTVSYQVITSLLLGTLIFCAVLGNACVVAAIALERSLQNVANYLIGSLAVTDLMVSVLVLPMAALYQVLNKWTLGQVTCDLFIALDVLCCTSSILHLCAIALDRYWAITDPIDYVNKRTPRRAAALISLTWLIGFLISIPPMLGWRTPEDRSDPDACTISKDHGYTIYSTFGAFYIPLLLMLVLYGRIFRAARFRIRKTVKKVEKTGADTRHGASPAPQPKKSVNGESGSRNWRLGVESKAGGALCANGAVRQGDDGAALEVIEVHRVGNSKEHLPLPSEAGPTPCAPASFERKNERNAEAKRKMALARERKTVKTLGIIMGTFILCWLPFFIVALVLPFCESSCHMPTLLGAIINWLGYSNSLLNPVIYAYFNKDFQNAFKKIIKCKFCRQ
Nature of the assay: Inhibition of human 5HT1A receptor.

The target in assay [6] is T1, 5-hydroxytryptamine receptor 6. Nature of the assay: Displacement of [3H]LSD from human 5HT6 receptor expressed in HEK293 cells at 1 uM by liquid scintillation counting. It counts as cell-based.
The target in assay [7] is Sodium-dependent serotonin transporter (Homo sapiens, UniProt P31645). Briefly: Inhibition of human SERT.
The target of assay [8] is T4, 5-hydroxytryptamine receptor 2C (Homo sapiens, UniProt P28335).
T4 sequence (P28335 whole entry): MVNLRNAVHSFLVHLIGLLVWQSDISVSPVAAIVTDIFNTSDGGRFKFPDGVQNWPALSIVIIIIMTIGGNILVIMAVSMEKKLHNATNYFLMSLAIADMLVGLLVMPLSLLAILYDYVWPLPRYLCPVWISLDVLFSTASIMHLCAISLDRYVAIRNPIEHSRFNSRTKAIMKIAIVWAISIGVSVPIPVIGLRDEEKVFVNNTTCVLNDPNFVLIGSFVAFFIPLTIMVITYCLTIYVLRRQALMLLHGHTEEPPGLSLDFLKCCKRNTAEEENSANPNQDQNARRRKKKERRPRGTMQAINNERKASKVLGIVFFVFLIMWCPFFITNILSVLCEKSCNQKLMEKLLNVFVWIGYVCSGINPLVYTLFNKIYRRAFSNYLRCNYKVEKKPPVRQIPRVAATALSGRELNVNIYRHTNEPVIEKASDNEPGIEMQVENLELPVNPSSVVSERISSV
Briefly: Inhibition of human 5HT2C receptor.

Assay [9] deals with T5, Adrenergic receptor alpha-1 (Rattus norvegicus, UniProt P15823+P23944+P43140).
T5 sequence (P15823 whole entry): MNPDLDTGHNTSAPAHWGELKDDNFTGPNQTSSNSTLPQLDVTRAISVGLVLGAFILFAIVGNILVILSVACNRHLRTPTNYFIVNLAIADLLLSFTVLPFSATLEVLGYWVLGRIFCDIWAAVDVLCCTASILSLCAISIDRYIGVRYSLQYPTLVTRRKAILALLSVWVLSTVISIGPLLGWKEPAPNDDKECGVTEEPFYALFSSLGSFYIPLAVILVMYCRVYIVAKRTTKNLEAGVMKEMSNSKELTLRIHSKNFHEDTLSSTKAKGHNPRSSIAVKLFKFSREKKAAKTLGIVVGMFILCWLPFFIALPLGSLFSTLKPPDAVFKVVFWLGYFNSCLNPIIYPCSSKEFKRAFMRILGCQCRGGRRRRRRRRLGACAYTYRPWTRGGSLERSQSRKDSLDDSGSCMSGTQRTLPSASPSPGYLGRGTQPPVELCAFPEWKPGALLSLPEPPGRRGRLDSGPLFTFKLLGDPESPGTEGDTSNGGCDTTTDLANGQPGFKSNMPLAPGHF
T5 sequence (P23944 whole entry): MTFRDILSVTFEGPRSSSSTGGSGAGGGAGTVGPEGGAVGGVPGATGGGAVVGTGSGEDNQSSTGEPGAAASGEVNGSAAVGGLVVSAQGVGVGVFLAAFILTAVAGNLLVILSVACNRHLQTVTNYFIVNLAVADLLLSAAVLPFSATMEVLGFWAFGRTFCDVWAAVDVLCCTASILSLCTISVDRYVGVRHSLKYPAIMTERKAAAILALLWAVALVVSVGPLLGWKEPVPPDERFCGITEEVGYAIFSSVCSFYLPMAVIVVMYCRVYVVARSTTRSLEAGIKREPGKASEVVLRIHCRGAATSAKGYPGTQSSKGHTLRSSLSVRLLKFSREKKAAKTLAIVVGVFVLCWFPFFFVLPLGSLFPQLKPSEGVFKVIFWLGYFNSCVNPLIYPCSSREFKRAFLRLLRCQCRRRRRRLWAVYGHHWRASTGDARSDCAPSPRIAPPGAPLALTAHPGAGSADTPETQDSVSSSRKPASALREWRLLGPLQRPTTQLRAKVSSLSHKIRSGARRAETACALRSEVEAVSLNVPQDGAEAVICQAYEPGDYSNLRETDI
T5 sequence (P43140 whole entry): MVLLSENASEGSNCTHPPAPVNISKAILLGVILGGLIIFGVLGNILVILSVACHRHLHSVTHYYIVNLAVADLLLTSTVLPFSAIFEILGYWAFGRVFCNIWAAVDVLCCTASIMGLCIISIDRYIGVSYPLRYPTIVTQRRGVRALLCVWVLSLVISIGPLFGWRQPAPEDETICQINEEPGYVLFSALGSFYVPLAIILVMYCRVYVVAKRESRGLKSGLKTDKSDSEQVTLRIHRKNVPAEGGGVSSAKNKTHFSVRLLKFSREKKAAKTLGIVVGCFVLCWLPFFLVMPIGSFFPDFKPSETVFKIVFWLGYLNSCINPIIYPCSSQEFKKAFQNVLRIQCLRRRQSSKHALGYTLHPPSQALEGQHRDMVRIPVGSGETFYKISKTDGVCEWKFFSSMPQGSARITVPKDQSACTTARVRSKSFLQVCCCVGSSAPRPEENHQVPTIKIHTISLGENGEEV
Briefly: Inhibition of rat adrenergic alpha1 receptor.

Each structure is given as a SMILES string.

T1 sequence (P50406 whole entry): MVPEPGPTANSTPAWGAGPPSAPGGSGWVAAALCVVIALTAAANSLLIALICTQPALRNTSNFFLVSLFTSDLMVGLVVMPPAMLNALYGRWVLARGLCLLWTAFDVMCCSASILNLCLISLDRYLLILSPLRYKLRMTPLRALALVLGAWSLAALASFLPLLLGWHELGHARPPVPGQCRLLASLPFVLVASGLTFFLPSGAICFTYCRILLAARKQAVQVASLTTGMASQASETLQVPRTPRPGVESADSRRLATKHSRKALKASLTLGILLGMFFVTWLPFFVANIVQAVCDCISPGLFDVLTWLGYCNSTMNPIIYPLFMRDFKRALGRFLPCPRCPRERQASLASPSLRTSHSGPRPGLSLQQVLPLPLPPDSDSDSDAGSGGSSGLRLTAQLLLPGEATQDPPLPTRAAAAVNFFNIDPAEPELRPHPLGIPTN
Chain of Sodium-dependent serotonin transporter (P31645 whole entry): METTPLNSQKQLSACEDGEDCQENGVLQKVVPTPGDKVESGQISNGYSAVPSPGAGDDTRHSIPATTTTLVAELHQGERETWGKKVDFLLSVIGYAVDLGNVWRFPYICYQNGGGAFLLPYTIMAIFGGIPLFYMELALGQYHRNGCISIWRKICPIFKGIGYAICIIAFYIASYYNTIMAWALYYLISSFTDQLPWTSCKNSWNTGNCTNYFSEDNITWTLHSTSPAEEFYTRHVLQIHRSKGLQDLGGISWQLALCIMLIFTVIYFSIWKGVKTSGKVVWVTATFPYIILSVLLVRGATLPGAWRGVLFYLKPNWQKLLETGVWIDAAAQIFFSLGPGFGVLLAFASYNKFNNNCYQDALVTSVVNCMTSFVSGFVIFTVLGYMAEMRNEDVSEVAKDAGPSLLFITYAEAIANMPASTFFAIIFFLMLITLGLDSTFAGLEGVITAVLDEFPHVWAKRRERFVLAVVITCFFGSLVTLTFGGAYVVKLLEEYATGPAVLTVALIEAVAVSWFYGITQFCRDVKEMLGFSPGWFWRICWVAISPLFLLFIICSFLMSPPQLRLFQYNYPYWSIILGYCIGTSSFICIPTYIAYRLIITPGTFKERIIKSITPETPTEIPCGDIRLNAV

Take `CNc1cc(NS(=O)(=O)c2ccc(N)cc2)nc(NC)n1`: the Ki in [1] was 47 nM.

In turn, `CC1=C(CCN2CCCC2)c2cc(NS(=O)(=O)c3cccc4nsnc34)ccc2C1` had an Activity in [2] of 19%.

With `CN(C)CCc1cn(S(=O)(=O)c2ccccc2)c2ccccc12`, the affinity in [1], expressed as Ki, was 3 nM.

In assay [2], `Cc1c(S(=O)(=O)Nc2ccc3c(c2)C(CCN(C)C)=CC3(C)C)sc2ccc(Cl)cc12` yielded an Activity of 2%.

Consider `CC1=C(CCN(C)C)c2cc(S(=O)(=O)Nc3cccc4ccccc34)ccc2C1`, for which the values for the IC50 in assay [3] and in assay [5] were 1100 nM and over 1000 nM, respectively. Also, the Emax in assay [4] was 95%. Also, the EC50 in [4] (read-out: EC50) worked out at 14 nM. In assay [2], this compound gave an Activity of 51%.

`CC1=C(CCN(C)C)c2cc(NS(=O)(=O)c3csc4ccccc34)ccc2C1`: the 50% inhibitory concentration (IC50) in assay [3] was determined as 700 nM; in assay [5], 1140 nM. In addition, in assay [4], the Emax is 101%. Further, in assay [4] (read-out: EC50), the EC50 was found to be 0.3 nM. In assay [1], this compound displayed a Ki of 53 nM. In assay [2], the Activity was determined as 88%.

As for `CC1=C(CCN(C)C)c2cc(NS(=O)(=O)c3ccc(N)cc3)ccc2C1`, the Activity in assay [2] turned out to be 4%.

`CC1=C(CCN2CCCC2)c2cc(NS(=O)(=O)c3sc4ccc(Cl)cc4c3C)ccc2C1`: the Emax in assay [4] turned out to be 78%. The compound also yielded an Activity in assay [6] of 100%.

Turning to `CC1=C(CCN(C)C)c2cc(NS(=O)(=O)c3c(Cl)nc4sccn34)ccc2C1`, the IC50 was over 1000 nM in assay [3]; over 10000 nM in [7]; over 1000 nM in [5]; 1130 nM in [8]; over 10000 nM in assay [9]. Also, in assay [4], the Emax stood at 98%. Further, in assay [4] (read-out: EC50), the EC50 was found to be 0.9 nM. Moreover, the Ki in assay [1] is 4.5 nM. Moreover, in [6], the Activity was determined as 100%.

As to `CN(C)CCC1=CCc2ccc(NS(=O)(=O)c3c(Cl)nc4sccn34)cc21`, the IC50 in assay [3] is over 1000 nM; in assay [7], over 10000 nM; in assay [5] it was over 1000 nM; in [8], over 1000 nM; in assay [9], over 10000 nM. For the same compound, the Emax in assay [4] worked out at 99%. The EC50 in assay [4] (read-out: EC50) amounted to 0.3 nM. This compound also displayed a Ki in [1] of 10 nM. In [2], the Activity came out at 87%.

As to `CC1=C(CCN(C)C)c2cc(NS(=O)(=O)c3cccc4nsnc34)ccc2C1`, in assay [2], the Activity was 16%.

`CC1=C(CCN2CCCC2)c2cc(NS(=O)(=O)c3c(Cl)nc4sccn34)ccc2C1`: the Emax in [4] came to 37%. Affinity in assay [1] was put at a Ki of 17 nM. The same compound had an Activity in assay [2] of 81%.

`CCN(c1ccc2c(c1)C(CCN(C)C)=C(C)C2)S(=O)(=O)c1sc(C)c2cc(Cl)ccc12` registered an Activity in assay [2] of 3%.

Turning to `CN(C)CCc1c[nH]c2ccc(NS(=O)(=O)c3ccc4c(Cl)cccc4c3)cc12`, the Emax in assay [4] stood at 96%. In assay [4] (read-out: pEC50 (converted)), the EC50 is 0.295 nM.

In the case of `CC1=C(CCN(C)C)c2cc(NS(=O)(=O)c3ccc4ccccc4c3)ccc2C1`, the IC50 in assay [3] and in [5] was over 1000 nM each time. For the same compound, the Emax in assay [4] is 98%. The EC50 in assay [4] (read-out: EC50) came out at 3.2 nM. Moreover, the Activity in assay [2] came out at 71%.

`CN(C)CCC1=CC(C)(C)c2ccc(NS(=O)(=O)c3c(Cl)nc4sccn34)cc21` displayed an Activity in [2] of 24%.

`CC1=C(CCN(C)C)c2cc(NS(=O)(=O)c3cccc4ccccc34)ccc2C1` yielded a Ki in assay [1] of 276 nM. Besides, in [2], the Activity turned out to be 78%.

Regarding `O=S(=O)(Nc1ccc2c(c1)C(CCN1CCCCC1)=CC2)c1c(Cl)nc2sccn12`, in [4], the Emax was -58%. The Ki in assay [1] was found to be 31 nM. In [2], the Activity is 81%.

For the compound `CC1=C(CCN2CCCC2)c2cc(NS(=O)(=O)c3ccc(N)cc3)ccc2C1`, the Activity in assay [2] was determined as 63%.

As usually defined, the Ki is the dissociation constant of the complex between target and ligand, obtained from inhibition or displacement. A low value points to tighter binding. A word on the IC50: it is the midpoint of a concentration-inhibition curve. A low value points to inhibition by little substance. One may read the Emax as the maximal effect, on the per cent scale that the assay sets.

These data come from ChEMBL document CHEMBL1143393, “Indene-based scaffolds. 2. An indole-indene switch: discovery of novel indenylsulfonamides as 5-HT6 serotonin receptor agonists” (J Med Chem, 2009).
